According to ChEMBL document CHEMBL1137710, “Synthesis and in vitro antitumor activity of new quinoxaline derivatives” (2009):

Experiments:
Format in all cases: functional
SR = assay: Growth inhibition of human SR cells after 48 hrs by sulforhodamine B assay
How it was run: (§1)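 Run in the NCI 60-human-tumour-cell-line panel, tested over a 5-log dose range. Dose–response curves gave three values per cell line, each as a log10 molar concentration: GI50 (50% inhibition of net cell growth), TGI (total inhibition of net growth) and LC50 (50% net cell death). The mean graph midpoint is the arithmetic mean over all lines, with insensitive lines entered at the highest concentration tested.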

EKVX = assay: Growth inhibition of human EKVX cells after 48 hrs by sulforhodamine B assay
How it was run: (§2)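 NCI 60-human-tumor-cell-line panel, with compounds tested over a 5-log dose range. Values are taken from dose-response curves as log10 molar concentrations: GI50 is 50% net growth inhibition, TGI is total growth inhibition, and LC50 is 50% net cell death.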

786-0 = assay: Growth inhibition of human 786-0 cells after 48 hrs by sulforhodamine B assay; settings: 786-0, 48 h; how it was run: as §2
NCI/ADR-RES = assay: Growth inhibition of human NCI/ADR-RES cells after 48 hrs by sulforhodamine B assay; how it was run: as §2
SF-539 = assay: Growth inhibition of human SF539 cells after 48 hrs by sulforhodamine B assay; settings: SF-539, 48 h; how it was run: as §2
HOP-62 = assay: Growth inhibition of human HOP62 cells after 48 hrs by sulforhodamine B assay; settings: HOP-62, 48 h; how it was run: as §2
HOP-92 = assay: Growth inhibition of human HOP92 cells after 48 hrs by sulforhodamine B assay; settings: HOP-92, 48 h; how it was run: as §2
T47D = assay: Growth inhibition of human T47D cells after 48 hrs by sulforhodamine B assay; how it was run: as §1
OVCAR-3 = assay: Growth inhibition of human OVCAR-3 cells after 48 hrs by sulforhodamine B assay; settings: OVCAR-3, 48 h; how it was run: as §2
HL-60(TB) = assay: Growth inhibition of human HL-60(TB) cells after 48 hrs by sulforhodamine B assay; settings: HL-60, 48 h
How it was run: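 Tested only on compounds active in a three-line prescreen, in the NCI 60-human-tumour-cell-line panel over a 5-log dose range. Values come from dose–response curves as log10 molar GI50, the concentration inhibiting 50% net cell growth. Log10 TGI (total growth inhibition) and log10 LC50 (50% net cell death) were derived too. Mean graph midpoints include insensitive lines at the highest concentration tested.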

CCRF-CEM = assay: Growth inhibition of human CCRF-CEM cells after 48 hrs by sulforhodamine B assay; how it was run: as §2
MOLT-4 = assay: Growth inhibition of human MOLT4 cells after 48 hrs by sulforhodamine B assay; settings: MOLT-4, 48 h; how it was run: as §2
BT-549 = assay: Growth inhibition of human BT549 cells after 48 hrs by sulforhodamine B assay; settings: BT-549, 48 h; how it was run: as §2
[1] = Growth inhibition of human Hs 578T cells after 48 hrs by sulforhodamine B assay; how it was run: as §2
SN12C = assay: Growth inhibition of human SN12C cells after 48 hrs by sulforhodamine B assay; how it was run: as §1
Malme-3M = assay: Growth inhibition of human MALME-3M cells after 48 hrs by sulforhodamine B assay; how it was run: as §2
HT-29 = assay: Growth inhibition of human HT-29 cells after 48 hrs by sulforhodamine B assay; settings: HT-29, 48 h; how it was run: as §2
CAKI-1 = assay: Growth inhibition of human Caki1 cells after 48 hrs by sulforhodamine B assay; settings: CAKI-1, 48 h; how it was run: as §2
NCI-H522 = assay: Growth inhibition of human NCI-H522 cells after 48 hrs by sulforhodamine B assay; settings: NCI-H522, 48 h; how it was run: as §2
LOX IMVI = assay: Growth inhibition of human LOXIMVI cells after 48 hrs by sulforhodamine B assay; how it was run: as §2
OVCAR-5 = assay: Growth inhibition of human OVCAR5 cells after 48 hrs by sulforhodamine B assay; settings: OVCAR-5, 48 h; how it was run: as §2
ACHN = assay: Growth inhibition of human ACHN cells after 48 hrs by sulforhodamine B assay
SK-MEL-2 = assay: Growth inhibition of human SK-MEL-2 cells after 48 hrs by sulforhodamine B assay; settings: SK-MEL-2, 48 h; how it was run: as §2
A498 = assay: Growth inhibition of human A498 cells after 48 hrs by sulforhodamine B assay; settings: A498, 48 h; how it was run: as §2
HCT-15 = assay: Growth inhibition of human HCT15 cells after 48 hrs by sulforhodamine B assay; settings: HCT-15, 48 h; how it was run: as §2
NCI-H322M = assay: Growth inhibition of human NCI-H322M cells after 48 hrs by sulforhodamine B assay; how it was run: as §2
KM12 = assay: Growth inhibition of human KM12 cells after 48 hrs by sulforhodamine B assay; settings: KM12, 48 h; how it was run: as §2
K562 = assay: Growth inhibition of human K562 cells after 48 hrs by sulforhodamine B assay; settings: K562, 48 h; how it was run: as §2
UO-31 = assay: Growth inhibition of human UO31 cells after 48 hrs by sulforhodamine B assay; settings: UO-31, 48 h; how it was run: as §1
[2] = read-out: pLC50 (the source's name) (converted)

COc1cc(CNc2nc3cc(N)cc(N)c3nc2-c2ccccc2)cc(OC)c1
GI50 (SR): 3.8 µM
LC50 (concentration giving 50% net cell death) (SR): > 100 µM
TGI (SR; read-out: pTGI (converted)): > 100 µM
GI50 (EKVX): 2.82 µM
LC50 (50% net cell kill) (EKVX): > 100 µM
TGI (EKVX; read-out: pTGI (converted)): 8.91 µM
GI50 (786-0): 12.6 µM
CC50 (786-0; [2]): > 100 µM
TGI (786-0; read-out: pTGI (converted)): 44.7 µM
GI50 (NCI/ADR-RES): 5.5 µM
CC50 (NCI/ADR-RES; [2]): > 100 µM
TGI (NCI/ADR-RES; read-out: pTGI (converted)): 33.1 µM
GI50 (SF-539): 5.25 µM
LC50 (SF-539): 77.6 µM
TGI (SF-539; read-out: pTGI (converted)): 21.4 µM
GI50 (HOP-62): 13.5 µM
LC50 (HOP-62): 72.4 µM
TGI (HOP-62; read-out: pTGI (converted)): 31.6 µM
GI50 (HOP-92): 1.15 µM
LC50 (50% net cell death) (HOP-92): 9.55 µM
TGI (HOP-92; read-out: pTGI (converted)): 3.31 µM
GI50 (T47D): 1.66 µM
CC50 (T47D; [2]): > 100 µM
TGI (T47D; read-out: pTGI (converted)): 4.57 µM
GI50 (OVCAR-3): 1.86 µM
CC50 (OVCAR-3; [2]): > 100 µM
TGI (OVCAR-3; read-out: pTGI (converted)): 4.57 µM
GI50 (HL-60(TB)): 3.8 µM
LC50 (HL-60(TB)): > 100 µM
TGI (HL-60(TB); read-out: pTGI (converted)): > 100 µM
GI50 (CCRF-CEM): 1.74 µM
LC50 (CCRF-CEM): > 100 µM
TGI (CCRF-CEM; read-out: pTGI (converted)): 5.62 µM
GI50 (MOLT-4): 3.02 µM
LC50 (MOLT-4): > 100 µM
TGI (MOLT-4; read-out: pTGI (converted)): > 100 µM
GI50 (BT-549): 9.77 µM
CC50 (BT-549; [2]): > 100 µM
TGI (BT-549; read-out: pTGI (converted)): > 100 µM
GI50 [1]: 8.51 µM
CC50 [1, 2]: > 100 µM
TGI ([1]; read-out: pTGI (converted)): > 100 µM
GI50 (SN12C): 11.5 µM
CC50 (SN12C; [2]): > 100 µM
TGI (SN12C; read-out: pTGI (converted)): > 100 µM
GI50 (Malme-3M): 4.9 µM
CC50 (Malme-3M; [2]): > 100 µM
TGI (Malme-3M; read-out: pTGI (converted)): 33.9 µM
GI50 (HT-29): 8.13 µM
LC50 (HT-29): > 100 µM
TGI (HT-29; read-out: pTGI (converted)): 44.7 µM
GI50 (CAKI-1): 15.8 µM
CC50 (CAKI-1; [2]): > 100 µM
TGI (CAKI-1; read-out: pTGI (converted)): > 100 µM
GI50 (NCI-H522): 2.88 µM
LC50 (NCI-H522): > 100 µM
TGI (NCI-H522; read-out: pTGI (converted)): 22.9 µM
GI50 (LOX IMVI): 4.47 µM
LC50 (LOX IMVI): > 100 µM
TGI (LOX IMVI; read-out: pTGI (converted)): 81.3 µM
GI50 (OVCAR-5): 5.89 µM
CC50 (OVCAR-5; [2]): > 100 µM
TGI (OVCAR-5; read-out: pTGI (converted)): 29.5 µM
GI50 (ACHN): 9.33 µM
CC50 (ACHN; [2]): > 100 µM
TGI (ACHN; read-out: pTGI (converted)): 47.9 µM
GI50 (SK-MEL-2): 7.76 µM
CC50 (SK-MEL-2; [2]): > 100 µM
TGI (SK-MEL-2; read-out: pTGI (converted)): 40.7 µM
GI50 (A498): 91.2 µM
CC50 (A498; [2]): > 100 µM
TGI (A498; read-out: pTGI (converted)): > 100 µM
GI50 (HCT-15): 19.5 µM
GI50 (NCI-H322M): 44.7 µM
LC50 (NCI-H322M): > 100 µM
TGI (NCI-H322M; read-out: pTGI (converted)): > 100 µM
GI50 (KM12): 4.27 µM
LC50 (50% net cell kill) (KM12): > 100 µM
TGI (KM12; read-out: pTGI (converted)): 74.1 µM
GI50 (K562): 3.63 µM
LC50 (K562): > 100 µM
TGI (K562; read-out: pTGI (converted)): 9.33 µM
GI50 (UO-31): 4.07 µM
CC50 (UO-31; [2]): > 100 µM
TGI (UO-31; read-out: pTGI (converted)): > 100 µM
